Published values collected from several papers.
Target: Sodium-dependent serotonin transporter (SLC6A4, Homo sapiens, UniProt P31645)

CCN(CC)c1ccc(C2Nc3ccc(C(=O)c4ccccc4)cc3NC3=C2C(=O)CC(C)(C)C3)cc1 (stereo not shown) has an inhibition of 57% (ligand displacement; radioligand; 10 µM).
O=C(c1ccc(Cl)cc1)N(Cc1ccccc1)C1CCCCC1 gave an inhibition of -7.1% (cell-free assay; 10 µM).
N#Cc1cc(Cn2c(N3CCCC3)nc3ccccc32)ccc1F gave an inhibition of -16.9% (ligand displacement; 10 µM).
COc1cc(NC(C)=O)c(Cl)cc1C(=O)Nc1nccs1 has an inhibition of -12.3% (cell-free assay; 10 µM).
CCCNc1nc2ccccc2n1Cc1ccc(Cl)cc1 has an inhibition of -8.27% (ligand displacement; 10 µM).
With O=C1N=C(N2CCCCN2)S/C1=C\c1ccc(F)cc1O the inhibition was under 10% (ligand displacement; radioligand; 10 µM).
COc1ccc(-n2nc(OCCCN3CCCCC3)ccc2=O)cc1 gave an inhibition of 43.6% (ligand displacement; 1 µM).
With CCN(Cc1ccccc1C(F)(F)F)C(=O)C1CCN(S(=O)(=O)c2ccc3[nH]ncc3c2)CC1 the inhibition was 2% (ligand displacement; radioligand; 10 µM).
For CN(C)CCCN1c2ccccc2CCc2ccccc21, the inhibition was 19.6% (transporter uptake; inhibitor; radiometric; COS-7; 4 nM).
CN1CCN(CCCOc2ccc(=O)n(-c3ccc(Cl)c(Cl)c3)n2)CC1 has an inhibition of 21.7% (ligand displacement; 1 µM).
